Measurements pooled from the literature.
Lines come from different studies, so protocols differ.
Target: Tyrosine-protein kinase SYK (SYK, Homo sapiens, UniProt P43405)

SMILES	effect on	method	concentration	remaining binding [%]
COc1ccc2c(c1)O[C@H](c1ccc(OC)c(OC)c1)C[C@@H]2NC(=O)C1(c2ccc3c(c2)OC(F)(F)O3)CC1	cell-free assay	competition with immobilised ligand	1 µM	100
O=C(c1ccc(Nc2ncc(Cl)c(-c3cc4ccccc4s3)n2)cc1)N1CCC(N2CCCC2)CC1	binding	competition with immobilised ligand	1 µM	8.6
c1cnn2ncc(-c3ccnc(N4CCC45COC5)n3)c2c1	binding	–	1 µM	99
COc1ncc2cc3ccccc3nc2c1C#N	cell-free assay	competition with immobilised ligand	5 µM	98
O=C(NCCCN1CCOCC1)c1ccc(Nc2nccc(-c3cc4ccccc4s3)n2)cc1	binding	competition with immobilised ligand	1 µM	17
CN(C)c1nccc(-c2cnc3ncccn23)n1	binding	–	1 µM	78
CCc1ccccc1C(=O)Nc1n[nH]c2c(C)c(F)c(C3C(C#N)=C(C)N(C)C(C)=C3C#N)cc12	cell-free assay	competition with immobilised ligand	1 µM	100
C[C@@H]1CCN(c2nccc(-c3cnn4ncccc34)n2)C1	binding	–	1 µM	84
O=C(NCCCN1CCOCC1)c1ccc(Nc2ncc(Cl)c(-c3ccc(Cl)s3)n2)cc1	binding	competition with immobilised ligand	1 µM	34
CN(C)c1ncc(F)c(-c2cnn3ncccc23)n1	binding	–	1 µM	76
FC(F)(F)Oc1cccc(-c2cnc3ccc(-c4ccncc4)nn23)c1	binding	competition with immobilised ligand	5 µM	64
Nc1ncc2c(n1)-c1c([nH]c3ccc(C#CC4CC4)cc13)CCCC2	binding	competition with immobilised ligand	1 µM	100
CN(C)c1ncnc(-c2ccc3nc(Nc4cc(CN5CCN(C(=O)CC(F)(F)F)CC5)ccn4)[nH]c3c2)c1Cl	cell-free assay	competition with immobilised ligand	1 µM	96
O=C(Nc1c[nH]nc1C(=O)NC1CCNCC1)c1cc(F)cc(F)c1	binding	competition with immobilised ligand	1 µM	100
N#CC1(c2ccccn2)CCN(Cc2cc(C(=O)N3CCCC3)c(=O)n3ccccc23)CC1	cell-free assay	competition with immobilised ligand	1 µM	92
N[C@@H]1CCN(c2nccc(-c3cnn4ncccc34)n2)C1	binding	–	1 µM	100
C[C@@H]1CN(c2cc(-c3n[nH]c4ccc(OC5(C)CC5)cc34)ncn2)C[C@H](C)O1	cell-free assay	competition with immobilised ligand	0.1 µM	96
CN(c1nccc(-c2cnn3ncccc23)n1)C1CC1	binding	–	1 µM	100
O=C(Nc1cccnn1)N1CCC(=Cc2cccc(Oc3ccc(C(F)(F)F)cn3)c2)CC1	cell-free assay	competition with immobilised ligand	1 µM	100
CNC(=O)[C@@H]1CC[C@@H](n2c(-c3ccc4cnccc4c3)nc3ccc(C(=O)NCc4cccc(C(N)=O)c4)cc32)C1	binding	competition with immobilised ligand	1 µM	99
